ChEMBL document CHEMBL4400539, “Discovery of a Novel Chemotype of Histone Lysine Methyltransferase EHMT1/2 (GLP/G9a) Inhibitors: Rational Design, Synthesis, Biological Evaluation, and Co-crystal Structure” (J Med Chem, 2019)
Calls of active or inactive are those of the source. The calls are words filed in the database; no cut-off is given here.

How the values were obtained:
[1] = Cytotoxicity against human U343MG cells assessed as reduction in cell viability up to 5 uM after 72 hrs by MTT assay; assay type: cell-based
Procedure, shortened: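 MCF-7, MDA-MB-231 and U-343 cells exposed 24, 48 and 72 h to 0.05, 0.5, 5 and 50 μM compound; viability by MTT reduction to formazan versus vehicle; mean ± SD of at least three independent experiments.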

[2] = target: T1, Histone-lysine N-methyltransferase EHMT1 (Homo sapiens) (UniProt Q9H9B1); assay: Inhibition of recombinant human GLP at 10 uM using biotinylated-Histone H3 peptide (1 to 21 residues) after 30 mins by AlphaLISA assay relative to control
T1 sequence (whole entry): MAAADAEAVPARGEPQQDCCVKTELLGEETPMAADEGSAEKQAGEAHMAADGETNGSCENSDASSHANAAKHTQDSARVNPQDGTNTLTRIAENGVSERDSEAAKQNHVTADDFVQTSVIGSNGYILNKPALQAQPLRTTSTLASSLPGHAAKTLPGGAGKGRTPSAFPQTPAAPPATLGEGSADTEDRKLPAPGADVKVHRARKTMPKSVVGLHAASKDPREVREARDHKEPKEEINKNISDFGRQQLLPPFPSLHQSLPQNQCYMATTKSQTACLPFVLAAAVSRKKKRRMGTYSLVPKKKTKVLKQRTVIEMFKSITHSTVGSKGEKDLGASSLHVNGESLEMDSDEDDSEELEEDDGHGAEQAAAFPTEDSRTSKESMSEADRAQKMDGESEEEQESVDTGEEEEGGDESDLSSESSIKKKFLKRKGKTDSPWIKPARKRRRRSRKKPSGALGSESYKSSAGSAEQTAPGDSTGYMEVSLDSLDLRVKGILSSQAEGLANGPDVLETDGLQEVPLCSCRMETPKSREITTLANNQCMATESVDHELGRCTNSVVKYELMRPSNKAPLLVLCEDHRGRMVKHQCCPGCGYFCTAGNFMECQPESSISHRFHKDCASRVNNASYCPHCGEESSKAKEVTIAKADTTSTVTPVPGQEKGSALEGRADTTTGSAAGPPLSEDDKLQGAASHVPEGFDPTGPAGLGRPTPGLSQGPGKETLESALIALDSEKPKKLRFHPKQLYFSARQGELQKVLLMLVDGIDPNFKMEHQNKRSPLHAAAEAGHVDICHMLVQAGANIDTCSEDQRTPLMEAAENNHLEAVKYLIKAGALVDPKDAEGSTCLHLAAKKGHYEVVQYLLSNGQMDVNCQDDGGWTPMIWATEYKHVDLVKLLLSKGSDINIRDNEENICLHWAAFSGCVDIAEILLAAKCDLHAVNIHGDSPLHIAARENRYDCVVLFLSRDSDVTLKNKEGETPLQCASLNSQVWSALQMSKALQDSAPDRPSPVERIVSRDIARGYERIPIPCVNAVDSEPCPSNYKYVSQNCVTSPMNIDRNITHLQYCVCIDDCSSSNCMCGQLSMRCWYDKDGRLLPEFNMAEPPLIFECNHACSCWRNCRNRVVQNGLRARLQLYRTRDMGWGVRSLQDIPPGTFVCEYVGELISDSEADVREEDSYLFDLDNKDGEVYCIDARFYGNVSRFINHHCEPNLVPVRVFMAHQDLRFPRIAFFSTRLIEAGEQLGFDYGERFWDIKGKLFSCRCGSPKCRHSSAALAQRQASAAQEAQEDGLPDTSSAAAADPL

[3] = target: T2, Histone-lysine N-methyltransferase EHMT2 (Homo sapiens, UniProt Q96KQ7); assay: Non-competitive inhibition of recombinant human G9a using biotinylated-Histone H3 peptide (1 to 21 residues) as substrate after 30 mins in presence of varying concentration of SAM by Lineweaver-Burk plot analysis
T2 sequence (Q96KQ7 whole entry): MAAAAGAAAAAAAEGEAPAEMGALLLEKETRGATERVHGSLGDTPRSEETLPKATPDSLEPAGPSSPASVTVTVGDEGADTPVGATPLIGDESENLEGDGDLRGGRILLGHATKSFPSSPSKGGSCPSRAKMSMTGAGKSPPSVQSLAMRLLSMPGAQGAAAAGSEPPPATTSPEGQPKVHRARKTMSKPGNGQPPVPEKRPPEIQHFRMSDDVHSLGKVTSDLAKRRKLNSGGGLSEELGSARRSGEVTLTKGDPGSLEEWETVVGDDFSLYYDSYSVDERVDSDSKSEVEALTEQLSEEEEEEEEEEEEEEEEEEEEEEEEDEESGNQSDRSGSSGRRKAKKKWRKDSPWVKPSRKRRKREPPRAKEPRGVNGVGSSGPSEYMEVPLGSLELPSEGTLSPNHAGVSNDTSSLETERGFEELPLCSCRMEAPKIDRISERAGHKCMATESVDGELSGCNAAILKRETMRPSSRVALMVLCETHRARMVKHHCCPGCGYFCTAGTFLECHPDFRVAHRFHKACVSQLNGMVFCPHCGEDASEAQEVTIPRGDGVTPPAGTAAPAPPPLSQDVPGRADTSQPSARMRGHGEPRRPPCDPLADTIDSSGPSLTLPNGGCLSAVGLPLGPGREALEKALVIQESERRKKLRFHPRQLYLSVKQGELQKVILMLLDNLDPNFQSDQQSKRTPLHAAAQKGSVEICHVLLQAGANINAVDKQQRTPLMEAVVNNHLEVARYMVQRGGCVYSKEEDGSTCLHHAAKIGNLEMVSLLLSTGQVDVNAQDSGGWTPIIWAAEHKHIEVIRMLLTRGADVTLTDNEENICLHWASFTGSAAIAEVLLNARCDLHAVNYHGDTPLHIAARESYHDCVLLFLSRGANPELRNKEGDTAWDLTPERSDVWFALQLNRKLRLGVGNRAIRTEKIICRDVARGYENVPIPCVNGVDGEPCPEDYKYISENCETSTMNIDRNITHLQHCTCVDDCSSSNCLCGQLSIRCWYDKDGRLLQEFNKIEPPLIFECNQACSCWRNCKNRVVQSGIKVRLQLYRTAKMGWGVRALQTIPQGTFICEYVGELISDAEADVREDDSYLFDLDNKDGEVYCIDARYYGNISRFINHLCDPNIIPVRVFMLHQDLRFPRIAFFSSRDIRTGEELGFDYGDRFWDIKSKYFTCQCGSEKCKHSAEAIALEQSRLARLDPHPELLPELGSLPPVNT

[4] = target: Protein arginine N-methyltransferase 1 (Homo sapiens) (UniProt Q99873); assay: Inhibition of recombinant human PRMT1 at 10 to 25 uM using biotinylated-Histone H4 peptide (1 to 21 residues) as substrate preincubated for 30 mins followed by substrate addition and measured after 60 mins in presence of SAM by AlphaLISA assay relative to control
Chain of Protein arginine N-methyltransferase 1 (Homo sapiens) (Q99873 whole entry, looked up, the tested form may be a part): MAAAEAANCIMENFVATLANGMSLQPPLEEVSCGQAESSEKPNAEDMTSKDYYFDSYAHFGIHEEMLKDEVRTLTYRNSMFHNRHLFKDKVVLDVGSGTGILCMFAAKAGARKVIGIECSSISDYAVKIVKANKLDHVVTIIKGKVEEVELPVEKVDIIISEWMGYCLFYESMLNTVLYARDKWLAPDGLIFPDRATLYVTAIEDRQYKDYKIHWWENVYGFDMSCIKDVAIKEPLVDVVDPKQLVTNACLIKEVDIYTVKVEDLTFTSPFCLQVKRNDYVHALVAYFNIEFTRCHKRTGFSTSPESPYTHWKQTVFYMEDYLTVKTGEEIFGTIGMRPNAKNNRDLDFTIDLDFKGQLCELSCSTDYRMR
Procedure, shortened: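 Biotinylated H4(1–21) peptide plus SAM then added for 60 min: PRMT1 0.9 nM, peptide 100 nM, SAM 2 μM; PRMT3 23 nM, peptide 50 nM, SAM 10 μM. Anti-H4R3me AlphaLISA; 10 and 25 μM; three experiments, mean ± SD.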

inhibition [2]: 95%
Ki [3]: 3.6 nM
inhibition [4]: inactive
Compound: COc1cc2c(cc1OCCCN1CCCC1)N=C(C1CCCCC1)CN=C2NC1CCN(C(C)C)CC1
Activity [1]: Non-Toxic
